# Published values pooled from the literature.
# Lines come from different studies, so protocols differ.
Compound,tested on,test,test system,conditions,quantity,value
Cc1ccc(N=Nc2c(N)nn3c(-c4ccco4)cc(-c4ccc(OCc5ccccc5)cc4)nc23)cc1,Enterobacter cloacae,microbial killing,ATCC23355,,MBC,125 µg/mL
O=C(Nc1ccc(Cl)cc1)Nc1cccc(-c2cn(Cc3cccc(Br)c3)nn2)c1,NCI-H1299,"cell growth or viability, CCK-8",,"50 µM, 72 h",viability,94.7%
Nc1nn2c(-c3ccc(Cl)cc3Cl)cc(-c3ccc(OCc4ccccc4)cc3)nc2c1N=Nc1ccc(F)cc1,Enterobacter cloacae,microbial killing,ATCC23355,,MBC,62.5 µg/mL
COc1ccc(NC(=O)NCc2cn(Cc3ccc(Cl)cc3)nn2)cc1,NCI-H1299,"cell growth or viability, CCK-8",,"50 µM, 72 h",viability,79.3%
Cc1ccc2[nH]nc(-c3nnc(Nc4ccc(Cl)cc4)s3)c2c1,Serratia marcescens,microbial growth,ATCC8100,,MIC,65.8 µg/mL
O=C(Nc1cccc(-c2cn(Cc3ccc(Cl)cc3)nn2)c1)Nc1ccccc1Br,NCI-H1299,"cell growth or viability, CCK-8",,"50 µM, 72 h",viability,130%
CN(C)CCNC(=O)c1ccc(-c2nc3ccc4[nH]ncc4c3c3c2CCCC3)c(F)c1,22Rv1,cell growth or viability,,72 h,GI50,1.28 µM
O=C(NCc1cn(Cc2ccc(Br)cc2)nn1)Nc1ccc(Cl)cc1,NCI-H1299,"cell growth or viability, CCK-8",,"50 µM, 72 h",viability,91.5%
COc1ccc(N=Nc2c(N)nn3c(-c4ccc(Cl)cc4Cl)cc(-c4ccc(OCc5ccccc5)cc4)nc23)cc1,Enterobacter cloacae,microbial killing,ATCC23355,,MBC,250 µg/mL
CN(C)CCNC(=O)c1ccc(-c2nc3ccc4[nH]ncc4c3c3c2CCCCC3)cc1,22Rv1,cell growth or viability,,72 h,GI50,4.12 µM
O=C(Nc1ccc(-c2cn(Cc3ccc(Br)cc3)nn2)cc1)Nc1ccccc1Br,NCI-H1299,"cell growth or viability, CCK-8",,"50 µM, 72 h",viability,115%
Cc1ccc2[nH]nc(-c3nnc(Nc4ccc(C(F)(F)F)cc4)s3)c2c1,Serratia marcescens,microbial growth,ATCC8100,,MIC,62.8 µg/mL
O=C(Nc1ccc(Cl)cc1)Nc1ccc(-c2cn(Cc3ccc(Cl)cc3)nn2)cc1,NCI-H1299,"cell growth or viability, CCK-8",,"50 µM, 72 h",viability,88.1%
Cc1ccc(N=Nc2c(N)nn3c(-c4ccc(Cl)cc4Cl)cc(-c4ccc(OCc5ccccc5)cc4)nc23)cc1,Enterobacter cloacae,microbial killing,ATCC23355,,MBC,62.5 µg/mL
COc1ccc(NC(=O)Nc2cccc(-c3cn(Cc4ccc(C)cc4)nn3)c2)cc1,NCI-H1299,"cell growth or viability, CCK-8",,"50 µM, 72 h",viability,156%
COc1ccc(N=Nc2c(N)nn3c(-c4ccco4)cc(-c4ccc(OCc5ccccc5)cc4)nc23)cc1,Enterobacter cloacae,microbial killing,ATCC23355,,MBC,62.5 µg/mL
O=C(Nc1ccc(Cl)cc1)Nc1cccc(-c2cn(Cc3ccc(Cl)cc3)nn2)c1,NCI-H1299,"cell growth or viability, CCK-8",,"50 µM, 72 h",viability,76.3%
COc1ccc(NC(=O)Nc2ccc(-c3cn(Cc4cccc(Cl)c4)nn3)cc2)cc1,NCI-H1299,"cell growth or viability, CCK-8",,"50 µM, 72 h",viability,93.7%
